Experimental data from publication PMC5546011 (Journal of medicinal chemistry, 2017).
pEC50: −log10 of the molar value. Entries after “also recorded” stand apart in the source; their conditions may differ. Where two headings read alike, the source gives them in different places.

Experiments:
[1] = Rat liver microsomal stability; conditions: rat liver microsomes 0.25 mg/mL, 10 μM compound, no NADPH, 37°C; result in words
mice [2] = assay: Warm-water tail-withdrawal assay; format: in vivo; conditions: 50°C warm-water tail withdrawal, 2 mg/kg i.p.
mice [3] = assay: Intradermal formalin assay; format: in vivo
human κ-opioid receptor [4] = biological target: T1, human κ-opioid receptor (Homo sapiens, UniProt P41145); assay: Inhibition of forskolin-induced cAMP accumulation, KOR; format: cell-based; conditions: result in words
human κ-opioid receptor [5] = biological target: T1, human κ-opioid receptor; conditions: result in words; cited from earlier work
human δ-opioid receptor = human δ-opioid receptor (Homo sapiens, UniProt P41143); assay: Inhibition of forskolin-induced cAMP accumulation, DOR; format: cell-based
Procedure, shortened: (§1)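 CHO-K1 HitHunter cells stably expressing human δ- or μ-opioid receptor, kept in F-12 with 10% FBS, 1% penicillin/streptomycin/L-glutamine and 800 μg/mL Geneticin at 37 °C, 5% CO2. cAMP accumulation was normalised to vehicle and forskolin-only controls.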

human μ-opioid receptor = human μ-opioid receptor (Homo sapiens, UniProt P35372); assay: Inhibition of forskolin-induced cAMP accumulation, MOR; format: cell-based
Procedure, shortened: as §1

[6] = 2% intradermal formalin, mice, i.p., vs vehicle/formalin controls
[7] = 2% intradermal formalin, mice, i.p., result in words
[8] = 2% intradermal formalin, mice, vs vehicle/formalin controls, result in words

T1 sequence (P41145 whole entry): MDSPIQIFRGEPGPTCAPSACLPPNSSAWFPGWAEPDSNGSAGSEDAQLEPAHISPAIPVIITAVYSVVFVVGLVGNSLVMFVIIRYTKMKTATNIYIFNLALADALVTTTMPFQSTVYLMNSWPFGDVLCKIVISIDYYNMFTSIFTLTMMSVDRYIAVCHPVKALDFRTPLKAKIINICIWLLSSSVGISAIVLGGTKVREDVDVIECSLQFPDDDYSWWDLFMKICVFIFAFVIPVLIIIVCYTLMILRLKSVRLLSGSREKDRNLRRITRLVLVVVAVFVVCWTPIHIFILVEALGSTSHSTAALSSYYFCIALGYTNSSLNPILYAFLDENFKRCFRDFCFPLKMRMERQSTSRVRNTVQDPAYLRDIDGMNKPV
human δ-opioid receptor, sequence (P41143 whole entry): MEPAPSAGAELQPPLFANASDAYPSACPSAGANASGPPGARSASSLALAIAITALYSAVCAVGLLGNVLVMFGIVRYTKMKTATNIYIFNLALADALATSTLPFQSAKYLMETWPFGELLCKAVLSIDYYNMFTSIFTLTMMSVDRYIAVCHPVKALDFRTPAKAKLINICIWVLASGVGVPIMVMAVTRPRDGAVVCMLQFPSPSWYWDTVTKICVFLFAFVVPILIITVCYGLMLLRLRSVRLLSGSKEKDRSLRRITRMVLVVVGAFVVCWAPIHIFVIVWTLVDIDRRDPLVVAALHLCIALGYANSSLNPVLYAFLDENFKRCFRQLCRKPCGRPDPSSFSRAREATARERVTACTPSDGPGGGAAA
human μ-opioid receptor, sequence (P35372 whole entry): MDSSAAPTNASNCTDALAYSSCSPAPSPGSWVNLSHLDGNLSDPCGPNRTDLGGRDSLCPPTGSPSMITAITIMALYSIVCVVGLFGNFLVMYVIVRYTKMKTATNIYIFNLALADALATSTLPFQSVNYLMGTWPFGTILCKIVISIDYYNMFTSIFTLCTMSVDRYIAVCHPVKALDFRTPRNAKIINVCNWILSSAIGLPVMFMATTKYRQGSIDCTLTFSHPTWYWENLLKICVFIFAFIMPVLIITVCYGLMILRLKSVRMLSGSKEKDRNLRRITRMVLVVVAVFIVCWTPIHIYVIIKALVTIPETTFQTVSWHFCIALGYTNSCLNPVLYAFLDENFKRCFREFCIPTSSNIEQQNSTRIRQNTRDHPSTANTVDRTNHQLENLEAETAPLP

COc1ccc2c(c1)[C@]13CCCC[C@@H]1[C@H](C2)N(C)CC3 [dextromethorphan, dextromethorphan hydrobomide, reference compound]
percent remaining at 150 minutes, absence of NADPH [1]: not metabolized

COC(=O)[C@@H]1C[C@H](OC(C)=O)C(=O)[C@H]2[C@@]1(C)CC[C@H]1C(=O)O[C@H](c3ccoc3)C[C@]21C [compound 9, salvinorin A, reference compound]
time of significant analgesic effect compared to vehicle (%MPE time course) (mice [2]): 5 to 30 min
time of significant reduction of phase two pain (mice [3]; [6]): 20 to 50 min
AUC of phase one (0-15 min) pain (mice [3]; [7]): significant reduction
AUC of phase two (15-60 min) pain (mice [3]; [7]): significant reduction
footpad edema at 60 min (mice [3]; [8]): significant reduction in edema

COC(=O)[C@@H]1CCC(=O)[C@H]2[C@@]1(C)CC[C@H]1C(=O)O[C@H](c3ccoc3)C[C@]21C [compound 11, Methyl (2S,4aR,6aR,7R,10aS,10bR)-2-(furan-3-yl)-6a,10b-dimethyl-4,10-dioxododecahydro-2H-benzo[f]isochromene-7-carboxylate]
KOR activity (human κ-opioid receptor [4]): complete loss of KOR activity; also recorded: completely inactive

COC(=O)[C@@H]1C=C(OC(=O)c2ccccc2)C(=O)[C@H]2[C@@]1(C)CC[C@H]1C(=O)O[C@H](c3ccoc3)C[C@]21C [Kurkinorin]
KOR activity (human κ-opioid receptor [5]): no KOR activity

COC(=O)[C@@H]1C[C@]2(CCC(=O)O2)C(=O)[C@H]2[C@@]1(C)CC[C@H]1C(=O)O[C@H](c3ccoc3)C[C@]21C [compound 14, Methyl (2S,4aR,6aR,7R,9R,10aS,10bR)-2-(furan-3-yl)-6a,10b-dimethyl-4,5′,10-trioxododecahydro-2H,3′H,4H-spiro[benzo[f]isochromene-9,2′-furan]-7-carboxylate]
time of significant analgesic effect compared to vehicle (%MPE time course) (mice [2]): 10 to 30 min
pEC50 (human δ-opioid receptor): < 5.00
pEC50 (human μ-opioid receptor): < 5.00
percent remaining at 150 minutes, absence of NADPH [1]: less metabolized than 9
time of significant attenuation of phase one pain (mice [3]; [6]): 10 min
time of significant reduction of phase two pain (mice [3]; [6]): 20 to 45 min
AUC of phase one (0-15 min) pain (mice [3]; [7]): not significantly different from vehicle
AUC of phase two (15-60 min) pain (mice [3]; [7]): reduced phase two pain
footpad edema at 60 min (mice [3]; [8]): significant reduction in edema
effect on formalin pain behavior after pre-treatment with nor-BNI (mice [3]; KOR antagonist nor-BNI 10 mg/kg s.c. 24 hours prior, result in words): prevented
